MrgX1 ag – agonists of human MrgX1 receptor, primary screen, HEK293 cells, Fluo-4 calcium flux. Mas-related G-protein coupled receptor member X1 (Homo sapiens), Q96LB2. B-score at 10 µM. Fluo-4 calcium fluorescence, agonist mode; stronger effect = higher value. AID 588627, 2011. 310,000 tested, 0.44% active;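 active = calcium response B-score plate-corrected fluorescence ratio at least 3 library SD, with starting fluorescence B-score inside 5 SD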
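Assay system: MrgX1-expressing HEK293 cells / Amount: fifteen thousand cells per well / Doses: test compound in the initial addition of three / Timing: cells plated overnight, dye loaded 0.5 h 37 °C, 0.5 h room temperature / Technique: kinetic calcium dye fluorescence, Fluo-4 NW / Control set: positive and negative controls per plate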
RGS4 pot – RGS4 potentiators or activators, primary screen, cell-based, HEK293 M3R inducible RGS4, calcium flux. carbachol calcium flux Fluo4; stronger effect = lower value. B-score at 10 µM. 310,000 tested, 0.92% active. AID 463111, 2010;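 active = B-score of the integrated calcium signal more than 4 SD below the library mean, with starting fluorescence not abnormally high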;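 also: negative B-score means reduced calcium response which marks RGS4 activation or potentiation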
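Material: Inducible-RGS4 HEK293 cells carrying M3 receptor; also added: carbachol at ECmax as muscarinic agonist stimulus; incubation: compound preincubation 20 min at room temperature before agonist; signal: Fluo4-AM (2 µM) calcium-flux fluorescence, kinetic read; measure: integrated calcium ratio converted to B score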
MrgX1 PAM – positive allosteric modulators of MrgX1, primary screen, HEK293 cells, Fluo-4 calcium flux; Mas-related G-protein coupled receptor member X1 (Homo sapiens), Q96LB2; FDSS; stronger effect = higher value; B-score at 10 µM; 310,000 tested, 0.63% active;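 active = plate-corrected calcium response at least 3 library SD above typical, normal starting fluorescence, not activating the receptor alone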;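 also: compound read alongside a low EC10 to EC30 dose of BAM8-22 agonist; peak minus trough fluorescence over baseline measured at the second addition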
MrgX1 antagonist – antagonists of human MrgX1 receptor, primary screen, HEK293 cells, Fluo-4 calcium flux; BAM8-22 antagonism; stronger effect = lower value; B-score at 10 µM; Mas-related G-protein coupled receptor member X1 (Homo sapiens), Q96LB2; 310,000 tested, 1.3% active;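 active = calcium-response B-score plate-corrected more than 3 library SD below zero, starting fluorescence within 5 deviations, no agonist response on first addition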;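 also: peak minus trough fluorescence over baseline after final BAM8-22 challenge near maximal dose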
RGS4 inh – RGS4 inhibitors, primary screen, cell-based, HEK293 M3R inducible RGS4, calcium flux. 310,000 tested, 0.45% active. Fluo-4 calcium flux; stronger effect = higher value; triggered by carbachol at its EC20. AID 463165, 2010. B-score at 10 µM;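 active = B-score, a plate-corrected calcium signal, over three deviations above library mean, with baseline fluorescence within five deviations of library mean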;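 also: RGS4 expression induced by doxycycline in cells with stable M3 receptor; B-score is computed from the integrated fluorescence ratio over baseline after carbachol; higher B-score means a larger calcium signal and so more RGS4 inhibition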
Target sequence (P49798 whole entry, looked up): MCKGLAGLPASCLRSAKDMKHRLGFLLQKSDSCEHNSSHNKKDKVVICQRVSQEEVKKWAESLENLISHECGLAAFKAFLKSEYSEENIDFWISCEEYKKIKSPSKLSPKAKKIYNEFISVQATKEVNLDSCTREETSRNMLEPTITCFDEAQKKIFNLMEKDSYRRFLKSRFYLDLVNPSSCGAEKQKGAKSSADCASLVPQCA
RGS4 block valid – enhanced carbachol calcium response, M3R/RGS4 cells, RGS4 inhibitor project, cell-based, validation screen, HEK293 M3R/RGS4, calcium flux | shares compounds with RGS4 inh | carbachol calcium Fluo-4 fluorescence; carbachol added at its EC20; 0 = buffer wells, 100 = carbachol control | calcium response, % at 10 µM | 1,700 tested, 65% active | AID 492999, 2010;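 active = duplicate-averaged calcium response above the buffer-only control mean plus 5 SD of those controls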;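 also: integrated fluorescence ratio F max minus min over baseline F0; higher response in RGS4-induced cells means RGS4 inhibition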
RGS4 uninduced – carbachol calcium response in non-induced M3R cells, confirmation, counter-screen for RGS4 inhibitor project, cell-based, HEK293 M3R; shares compounds with RGS4 inh; carbachol calcium Fluo-4; submaximal (EC20) carbachol stimulus; buffer wells 0%, carbachol control wells 100%; activity (percent), % at 10 µM; 1,900 tested, 20% active; AID 493000, 2010; call rule not given here;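 also: RGS4 induction absent so cells express M3R without RGS4; higher means more calcium signal and flags a non-specific hit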
RGS4 inh ctr2 – second RGS4 inhibitor counter-screen in uninduced cells lacking carbachol | HEK293 M3R/RGS4 non-induced, Fluo-4 calcium, no carbachol; normalised: buffer wells 0%, carbachol wells 100% | shares compounds with RGS4 inh | calcium response (agonist-mode artifact), % at 10 µM | 1,900 tested, 22% active;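 active = duplicate-averaged calcium rise in uninduced cells above buffer wells' mean plus 5 SD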
Numbers without * were called inactive; i = inactive; nt = no result shown. Sampled rows, rich in hits. Any-hit rate of the full collection: about 3.5%.

SMILES | MrgX1 ag | RGS4 pot | MrgX1 PAM | MrgX1 antagonist | RGS4 inh | RGS4 block valid | RGS4 uninduced | RGS4 inh ctr2
Cc1cc(C)cc(NC(=O)Nc2c(Br)cnn2C)c1 | i | i | i | i | i | nt | nt | nt
CSc1nc(N(C)CCO)c2sc3nc(-c4ccco4)c4c(c3c2n1)CCC4 | i | i | i | i | 4.9* | i | i | 10.5%*
O=C1c2ccccc2S(=O)(=O)c2cc(N3CCC4(CC3)OCCO4)ccc21 | i | i | i | i | i | nt | nt | nt
CC(C)/C=C/CN1CCC(Oc2ccc(C(=O)N3CCCC3)cc2)CC1 | i | i | i | i | i | nt | nt | nt
COc1cc(OC)cc(C(=O)NCCn2ccc3ccccc32)c1 | i | i | i | i | i | nt | nt | nt
CCOC(=O)C(=Cc1ccc(-n2ccnc2)cc1)C(=O)OCC | i | i | i | i | 13.1* | 18.5%* | i | i
COc1cccc(/C=C2/C(=O)NN(c3ccccc3)C2=O)c1 | i | i | i | i | 7.47* | i | i | 8.0%*
N#CC1=C2N=C(N)c3ccccc3N2C2=C(C(=O)CCC2)C1c1ccc(F)cc1 (configuration not stated) | i | i | i | i | i | nt | i | i
COc1ccc(OCC(=O)NNC(=S)NC(=O)c2ccc([N+](=O)[O-])cc2)cc1 | i | i | i | i | i | nt | nt | nt
COCCNC(=S)N(CCO)Cc1cc2cc3c(cc2[nH]c1=O)OCCO3 | i | i | i | i | i | i | i | i
Cc1cc(C)n(CC(O)Cn2c3ccc(Br)cc3c3cc(Br)ccc32)c(=O)n1 (configuration not stated) | i | i | i | i | 7.79* | 27.0%* | i | i
CCC(=O)N/N=C/c1ccc(-c2ccc([N+](=O)[O-])cc2)o1 | i | i | i | i | i | nt | nt | nt
Cc1ccc(Nc2nc(N)nc(CN3CCN(Cc4ccc5c(c4)OCO5)CC3)n2)cc1C | nt | i | nt | nt | i | i | i | i
COc1ccc(NC(=O)C(=S)NC2CCCCC2)cc1 | i | i | i | i | i | nt | nt | nt
CCOc1cc(/C=C2/C(=O)ON=C2C)ccc1OCc1ccccc1F | i | -7.02* | i | i | 9.38* | i | i | 94.5%*
CN1CCN(Cc2c(O)ccc3cc(Br)ccc23)CC1 | i | i | i | i | i | nt | nt | nt
CSc1nc(-c2ccc(Cl)cc2)nn1C(=O)c1ccco1 | i | i | i | i | 5.6* | i | i | i
CCN1C(=O)CSC1=Nc1ccc(OC)cc1 | i | i | i | i | i | nt | nt | nt
CC(=O)/C(=N/Nc1ccccc1)N1CCOCC1 | i | i | i | i | i | i | i | i
COc1ccc(OC)c(/C=C/c2[nH]c(=O)[nH]c(=O)c2[N+](=O)[O-])c1 | nt | i | nt | nt | 10.3* | 33.5%* | i | i
Cc1ccc(-n2nc3c(c2NC(=O)c2ccc4c(c2)OCO4)CS(=O)(=O)C3)c(C)c1 | i | i | i | i | i | nt | nt | nt
